ChEMBL document CHEMBL3244385, “Antitumor anthracycline antibiotics. Structure-activity and structure-cardiotoxicity relationships of rubidazone analogues” (J Med Chem, 1978)

What was measured:
[1] = system: Calf thymus DNA; experiment: Binding affinity to calf thymus DNA assessed as change in melting temperature at 5 uM by spectrophotometer analysis; type: nucleic-acid assay; conditions: Bos taurus
Method in brief: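 Drug dissolved in Me2SO, diluted with buffer, then mixed with calf thymus DNA. Final mix: 0.01 M phosphate pH 7, 5×10^-5 M DNA, 5×10^-6 M drug, 10^-5 M EDTA, 5% Me2SO. Absorbance at 259 nm recorded every 30 s while heating at 18 °C/h. Tm is the midpoint of the corrected curve; the shift is taken against DNA alone.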

[2] = system: L1210; experiment: Inhibition of DNA synthesis in mouse L1210 cells; type: functional; conditions: read-out: ED50 (the source's name)
[3] = system: L1210; experiment: Inhibition of RNA synthesis in mouse L1210 cells; type: functional; conditions: read-out: ED50 (the source's name)
[4] = Partition coefficient, log P of the compound; type: physicochemical; conditions: octanol/water
[5] = Dissociation constant, pKa of Ar-COOH group of the compound; type: physicochemical
[6] = system: P388; experiment: In vivo antitumor activity against mouse P388 cells allografted in BDF/CDF mouse assessed as host survival time at 16 mg/kg, ip administered on days 1 to 9 relative to control; type: functional; conditions: route intraperitoneal
Method in brief: (§1)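 P-388 lymphocytic leukemia, 10⁶ cells injected ip into BDF or CDF mice on day 0; drug given ip daily on days 1-9 at the stated dose. Read-out T/C: average survival time of treated mice as percent of untreated controls. Assays run by NCI Drug Research and Development Program.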

[7] = system: P388; experiment: In vivo antitumor activity against mouse P388 cells allografted in BDF/CDF mouse assessed as host survival time at 8 mg/kg, ip administered on days 1 to 9 relative to control; type: functional; conditions: route intraperitoneal; method in brief: as §1
[8] = system: P388; experiment: In vivo antitumor activity against mouse P388 cells allografted in BDF/CDF mouse assessed as host survival time at 4 mg/kg, ip administered on days 1 to 9 relative to control; type: functional; conditions: route intraperitoneal; method in brief: as §1
[9] = system: P388; experiment: In vivo antitumor activity against mouse P388 cells allografted in BDF/CDF mouse assessed as host survival time at 2 mg/kg, ip administered on days 1 to 9 relative to control; type: functional; conditions: route intraperitoneal; method in brief: as §1
[10] = system: P388; experiment: In vivo antitumor activity against mouse P388 cells allografted in BDF/CDF mouse assessed as host survival time at 1 mg/kg, ip administered on days 1 to 9 relative to control; type: functional; conditions: route intraperitoneal; method in brief: as §1
[11] = system: P388; experiment: In vivo antitumor activity against mouse P388 cells allografted in BDF/CDF mouse assessed as host survival time at 0.5 mg/kg, ip administered on days 1 to 9 relative to control; type: functional; conditions: route intraperitoneal; method in brief: as §1
[12] = system: P388; experiment: In vivo antitumor activity against mouse P388 cells allografted in BDF/CDF mouse assessed as host survival time at 0.25 mg/kg, ip administered on days 1 to 9 relative to control; type: functional; conditions: route intraperitoneal; method in brief: as §1
[13] = system: P388; experiment: In vivo antitumor activity against mouse P388 cells allografted in BDF/CDF mouse assessed as host survival time at 0.125 mg/kg, ip administered on days 1 to 9 relative to control; type: functional; conditions: route intraperitoneal; method in brief: as §1
[14] = species on record: Rattus norvegicus; experiment: Cardiotoxicity in rat ECG model; conditions: in vivo
[15] = species on record: Rattus norvegicus; experiment: Cardiotoxicity in rat ECG model relative to adriamycin; conditions: in vivo

| SMILES | ΔTm [1] | EC50 [2] | EC50 [3] | logP [4] | pKa [5] | T/C [6] | T/C [7] | T/C [8] | T/C [9] | T/C [10] | T/C [11] | T/C [12] | T/C [13] | MCCD [14] | Ratio [15] |
| --- | --- | --- | --- | --- | --- | --- | --- | --- | --- | --- | --- | --- | --- | --- | --- |
| COc1ccc(C(=O)N/N=C(\C)[C@]2(O)Cc3c(O)c4c(c(O)c3[C@@H](O[C@H]3C[C@H](N)[C@H](O)[C@H](C)O3)C2)C(=O)c2c(OC)cccc2C4=O)cc1.Cl | 10.9 °C | 3.1 µM | 1600 nM | 1.02 | 4.47 | 59% | 183% | 211% | 174% | 158% | 136% | 129% | 119% | 24 mg/kg | 1.8 |
| COc1cccc2c1C(=O)c1c(O)c3c(c(O)c1C2=O)C[C@@](O)(/C(CO)=N/NC(=O)c1ccc(Cl)c(Cl)c1)C[C@@H]3O[C@H]1C[C@H](N)[C@H](O)[C@H](C)O1.Cl | 5.3 °C | 6.6 µM | 3600 nM | 1.94 | 3.62 | 72% | 109% | 202% | 154% | 172% | 143% | 125% | 116% | 20 mg/kg | 1.4 |
| COc1cccc2c1C(=O)c1c(O)c3c(c(O)c1C2=O)C[C@@](O)(/C(CO)=N/NC(=O)c1ccccc1)C[C@@H]3O[C@H]1C[C@H](N)[C@H](O)[C@H](C)O1.Cl | 8.9 °C | 14 µM | 8800 nM | 0.52 | 4.19 | 128% | 201% | 172% | 154% | 154% | 126% | 99% | 103% | 32 mg/kg | 2.4 |
| CCCCOc1ccc(C(=O)N/N=C(\C)[C@]2(O)Cc3c(O)c4c(c(O)c3[C@@H](O[C@H]3C[C@H](N)[C@H](O)[C@H](C)O3)C2)C(=O)c2c(OC)cccc2C4=O)cc1.Cl | 10.2 °C | 3.2 µM | 1400 nM | 2.65 | 4.23 | 54% | 72% | 127% | 179% | 152% | 151% | 143% | 115% | >= 48 mg kg-1 | >= 3.4 |
| COc1cccc2c1C(=O)c1c(O)c3c(c(O)c1C2=O)C[C@@](O)(C(C)=O)C[C@@H]3O[C@H]1C[C@H](N)[C@H](O)[C@H](C)O1 [DAUNORUBICIN] |  | 0.48 µM | 230 nM | 0.82 |  |  |  | 83% | 112% | 162% | 167% | 152% |  | 14 mg/kg | 1.3 |
| COc1cccc2c1C(=O)c1c(O)c3c(c(O)c1C2=O)C[C@@](O)(/C(C)=N/NC(=O)c1cccc([N+](=O)[O-])c1)C[C@@H]3O[C@H]1C[C@H](N)[C@H](O)[C@H](C)O1.Cl | 10.5 °C | 3.2 µM | 2300 nM | 0.76 | 3.46 | 72% | 202% | 190% | 172% | 146% | 130% | 130% | 125% | 32 mg/kg | 2.3 |
| COc1cccc2c1C(=O)c1c(O)c3c(c(O)c1C2=O)C[C@@](O)(C(=O)CO)C[C@@H]3O[C@H]1C[C@H](N)[C@H](O)[C@H](C)O1.Cl [DOXORUBICIN HYDROCHLORIDE] | 13.4 °C | 1.5 µM | 670 nM | 0.3 |  |  |  | 77% | 149% | 193% | 187% | 170% |  | 11 mg/kg | 1 |
